Experimental data pooled from the literature.
Lines come from different studies, so protocols differ.
Target: Calcium/calmodulin-dependent protein kinase type II subunit alpha (CAMK2A, Homo sapiens, UniProt Q9UQM7)

Structure (SMILES) | assay | setting | quantity | result
CCCCC(=O)Nc1ccc(-c2ccc3ncn(CCC)c(=O)c3c2)cn1 | binding, competition with immobilised ligand | 0.5 µM | remaining binding | 100%
C=CC(=O)N1CCC([C@@H]2CCNc3c(C(N)=O)c(-c4ccc(Oc5ccccc5)cc4)nn32)CC1 | enzyme activity, inhibitor | 1 µM | inhibition | 0%
CC(C)S(=O)(=O)c1ccc2nccc(Nc3ccc4sc(C5CCCC5)nc4c3)c2c1 | enzyme activity, inhibitor | 1 µM | activity vs control | 104%
COc1ccc2[nH]c3c4[nH]c5ccc(OC)cc5c4c4c(c3c2c1)C(=O)NC4=O | binding | 1 µM | remaining binding | 70%
CCCCCCCCCCCO | enzyme activity, inhibitor | 10 µM | inhibition | -20%
CO[C@@H]1[C@H](N(C)C(=O)c2ccccc2)C[C@H]2O[C@]1(C)n1c3ccccc3c3c4c(c5c6ccccc6n2c5c31)C(=O)NC4 | enzyme activity, inhibitor | 1 µM | inhibition | 94%
C1=C/COCc2cc(ccc2OCCN2CCCC2)Nc2nccc(n2)-c2cccc(c2)COC/1 | binding | 0.1 µM | remaining binding | 91%
COc1ccc2oc(-c3ccc4nc(N)oc4c3)c/c(=N\c3ccccc3NC(=O)CCN)c2c1 | binding | 1 µM | remaining binding | 93%
CCCCCCCCCCCCCCCCCCCCCCO | enzyme activity, inhibitor | 10 µM | inhibition | -5%
C[C@H]1CC[C@H](n2c3cnccc3c3cnc(Nc4ccc5c(n4)CCN(C(=O)CO)C5)nc32)CC1 | cell-free assay | 1 µM | remaining signal | 33%
